The source made the active and inactive calls. The calls are words filed in the database; no cut-off is given here.
Assays:
[1] = Drug uptake in mouse 4T1.2 cell lysosomes at 5 uM encapsulated within cucurbit[8]uril after 20 mins by LysoTracker Green staining based laser scanning confocal microscopic method; type: ADME, Lysosome
4T1.2 [2] = assay: Growth inhibition of mouse 4T1.2 cells up to 20000 nM after 48 hrs by MTT assay; type: functional, cell-based
4T1.2 [3] = assay: Growth inhibition of mouse 4T1.2 cells up to 20000 nM encapsulated within cucurbit[8]uril after 48 hrs by MTT assay; type: functional, cell-based
Mus musculus [4] = assay: Toxicity in Balb/c mouse assessed as body weight loss at 2 mg/kg, iv administered twice weekly for 2 weeks relative to control; type: organism-based; conditions: in vivo, 336 h
Procedure, shortened: (§1)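 Non-tumor-bearing female Balb/c mice (9 weeks old), four per group, were dosed iv by tail vein on days 0, 3, 7 and 10. Dose was 2 mg/kg as mitoxantrone (complex adds 3 mg/kg Q[8]) in 0.9% saline vehicle. Body weight was recorded daily and expressed as mean change from baseline.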

Mus musculus [5] = assay: Toxicity in Balb/c mouse assessed as body weight loss at 3 mg/kg, iv encapsulated within cucurbit[8]uril administered twice weekly for 2 weeks; type: organism-based; conditions: in vivo, 336 h; procedure, shortened: as §1
Mus musculus [6] = assay: Toxicity in Balb/c mouse implanted with mouse 4T1.2 cells assessed as body weight loss at 3 mg/kg, iv encapsulated within cucurbit[8]uril administered twice weekly for 2 weeks; type: organism-based; conditions: in vivo, 336 h
Procedure, shortened: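 Mice bore orthotopic 4T1.2 mammary fat pad tumors, with treatment begun on day 8. Dosing was iv twice weekly for 2 weeks at 2 mg/kg mitoxantrone plus 3 mg/kg Q[8], in saline vehicle. Body weight was monitored. Culling at >20% weight loss, tumor >1500 mm3, or metastatic distress.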

4T1.2 [7] = assay: Antitumor activity against mouse 4T1.2 cells implanted in Balb/c mouse assessed as tumor growth inhibition at 2 mg/kg, iv administered twice weekly for 2 weeks; type: functional, organism-based
Procedure, shortened: (§2)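 Female Balb/c mice given 1 × 105 4T1.2 cells into the fourth mammary fat pad. Dosing started once tumors were palpable on day 8. Dosed iv by tail vein twice weekly for 2 weeks, 2 mg/kg as mitoxantrone (complex adds 3 mg/kg Q[8]), in 0.9% saline vehicle. Primary tumors measured with digital calipers. Groups n = 10–11. One-way ANOVA against vehicle.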

4T1.2 [8] = assay: Antitumor activity against mouse 4T1.2 cells implanted in Balb/c mouse assessed as tumor growth inhibition at 3 mg/kg, iv encapsulated within cucurbit[8]uril administered twice weekly for 2 weeks; type: functional, organism-based; procedure, shortened: as §2
4T1.2 [9] = assay: Antitumor activity against mouse 4T1.2 cells implanted in Balb/c mouse assessed as mouse survival time at 3 mg/kg, iv encapsulated within cucurbit[8]uril administered twice weekly for 2 weeks measured up to 33 days; type: functional
Procedure, shortened: (§3)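 Female Balb/c mice given 1 × 10^5 4T1.2 cells into the fourth mammary fat pad. Treatment started on day 8 once tumours were palpable: 2 mg/kg mitoxantrone-equivalent (complex formulation also 3 mg/kg Q[8]) or 0.9% saline vehicle, by tail-vein iv, twice weekly for 2 weeks. Monitored to day 33. Culled at >20% weight loss, tumour >1500 mm3 or metastatic distress. Kaplan–Meier analysis with log-rank test.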

4T1.2 [10] = assay: Antitumor activity against mouse 4T1.2 cells implanted in Balb/c mouse assessed as mouse survival rate at 2 mg/kg, iv administered twice weekly for 2 weeks measured up to 33 days (rvb = 30%); type: functional; conditions: 4T1.2, iv; procedure, shortened: as §3
[11] = Drug uptake in mouse 4T1.2 cell at 5 uM after 4 hrs by laser scanning confocal microscopic method
[12] = Drug uptake in mouse 4T1.2 cell at 5 uM encapsulated within cucurbit[8]uril after 4 hrs by laser scanning confocal microscopic method

## O=C1c2c(O)ccc(O)c2C(=O)c2c(NCCNCCO)ccc(NCCNCCO)c21 [MITOXANTRONE]
[1]
  Drug uptake: Active
4T1.2 [2]
  growth inhibition (GI): Active
4T1.2 [3]
  growth inhibition (GI): Active
Mus musculus [4]
  Activity: 15%
Mus musculus [5]
  Activity: Non-Toxic
Mus musculus [6]
  Activity: Non-Toxic
4T1.2 [7]
  TGI: Active
4T1.2 [8]
  TGI: Active
4T1.2 [9]
  Survival: 26 days
4T1.2 [10]
  survival at 2 mg/kg: 60%
[11]
  Drug uptake: Active
[12]
  Drug uptake: Active
